Test results reported in PubChem BioAssay AID1517 (The Scripps Research Institute Molecular Screening Center, 2009).
The other results are listed elsewhere or left out. A number with no mark means an inactive call.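 Rule for the calls: active = percent inhibition of p97 ATPase above a set limit, the primary screen's mean plus 3 SD (cut at about 15% in these data); inactive = the rest.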

Target: Transitional endoplasmic reticulum ATPase (Homo sapiens) (UniProt P55072)
Assay: blockers of p97 ATP hydrolysis – biochemical, confirmation (AID 1517);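 note: 0% = DMSO wells and 100% = wells lacking p97 protein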
Settings: recombinant p97 ATPase, Kinase-Glo ATP luminescence; at 8 µM; stronger effect = higher value
How it was run: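 Assay system: Recombinant p97 ATPase enzyme protein | Medium: pH 8.0 Tris with MgCl2, EDTA, DTT | Dosing: 8 µM single dose | Schedule: 30 min compound–enzyme preincubation at 25 °C, then 3 h ATP reaction | Measured by: Kinase-Glo luminescence | Control set: DMSO wells without compound and wells lacking p97 enzyme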

Transitional endoplasmic reticulum ATPase (Homo sapiens), sequence (P55072 whole entry, looked up): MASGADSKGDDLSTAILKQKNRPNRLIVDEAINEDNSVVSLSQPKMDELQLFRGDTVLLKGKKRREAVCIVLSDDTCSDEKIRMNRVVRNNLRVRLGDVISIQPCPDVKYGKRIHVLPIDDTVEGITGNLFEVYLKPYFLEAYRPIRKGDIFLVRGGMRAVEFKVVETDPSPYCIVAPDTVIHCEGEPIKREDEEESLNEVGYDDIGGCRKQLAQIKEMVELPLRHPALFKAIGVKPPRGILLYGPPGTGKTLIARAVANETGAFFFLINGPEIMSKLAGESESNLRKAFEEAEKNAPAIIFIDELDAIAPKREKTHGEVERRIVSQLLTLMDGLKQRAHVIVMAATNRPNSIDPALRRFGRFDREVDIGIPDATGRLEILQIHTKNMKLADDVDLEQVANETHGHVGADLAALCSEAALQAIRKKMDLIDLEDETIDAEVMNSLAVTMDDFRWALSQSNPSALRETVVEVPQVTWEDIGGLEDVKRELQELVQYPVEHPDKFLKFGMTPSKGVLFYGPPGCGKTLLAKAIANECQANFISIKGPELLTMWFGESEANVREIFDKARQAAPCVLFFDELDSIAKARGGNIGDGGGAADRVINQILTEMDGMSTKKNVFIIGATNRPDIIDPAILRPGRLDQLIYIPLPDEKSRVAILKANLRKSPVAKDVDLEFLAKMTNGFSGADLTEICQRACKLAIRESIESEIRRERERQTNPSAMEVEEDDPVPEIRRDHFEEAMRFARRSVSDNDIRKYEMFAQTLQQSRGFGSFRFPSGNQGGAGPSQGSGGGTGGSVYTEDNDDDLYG

`O=c1[nH]c(CN2CC=C(c3ccccc3)CC2)nc2scc(-c3cccs3)c12` showed an inhibition of 10.8%.
